Seven compounds from ChEMBL document CHEMBL1144851, “Opioids and efflux transporters. Part 2: P-glycoprotein substrate activity of 3- and 6-substituted morphine analogs” (J Med Chem, 2008) can be followed below.

A short description of series [1]: Selectivity for recombinant mu opioid receptor over recombinant delta opioid receptor. The procedure, abridged:
(§1)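 Ratios of Ki values from [3H]diprenorphine displacement in membranes of C6 rat glioma cells expressing µ or δ receptors and CHO cells expressing κ receptor; three experiments in duplicate.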

Series [2] addresses Mu-type opioid receptor (Homo sapiens, UniProt P35372). Nature of the series: Displacement of [3H]diprenorphine from recombinant mu opioid receptor expressed in C6 cells. Format: cell-based. A general note: Loss of bound radioactivity is the signal in a displacement assay; it reports binding, not function.
Series [3] deals with Kappa-type opioid receptor (Homo sapiens, UniProt P41145). Kind of series: Displacement of [3H]diprenorphine from recombinant kappa opioid receptor expressed in CHO cells. It is filed as cell-based.
The target of series [4] is Delta-type opioid receptor (Homo sapiens, UniProt P41143). Nature of the series: Displacement of [3H]diprenorphine from recombinant delta opioid receptor expressed in C6 cells. Format: cell-based. An outline of the steps: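 Competitive binding against [3H]diprenorphine in membranes of C6 rat glioma cells expressing recombinant δ opioid receptor; Ki from three experiments run in duplicate, mean ± SEM.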

Series [5] is described as follows: Selectivity for recombinant mu opioid receptor over recombinant kappa opioid receptor. The procedure, abridged: as §1
Series [6] concerns the target ATP-dependent translocase ABCB1 (Homo sapiens, UniProt P08183). Kind of series: Effect on human recombinant Pgp-mediated ATP consumption assessed as inhibition of ATPase activity at 200 uM by Pgp-Glo assay. An outline of the steps:
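Recombinant human P-gp incubated with 200 µM compound in P-gp-Glo buffer, four wells each; started with MgATP (10 mM), quenched after 40 min with firefly luciferase ATP detection reagent, luminescence read 60 min later. Untreated, vanadate (100 µM) and verapamil (200 µM) controls; mean ± SEM, t-test.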

The subject of series [7] is Mus musculus. Nature of the series: Antinociceptive activity in sc dosed mouse by hot plate assay. Format: functional. The procedure, abridged: (§2)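 Mice, test compound given subcutaneously; antinociception measured in tail-flick, p-phenylquinone writhing and hot plate assays following CPDD Drug Evaluation Committee protocols. ED50 (mg/kg) with 95% confidence limits.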

Series [8] deals with Mus musculus. Nature of the series: Antinociceptive activity in sc dosed mouse by tail flick assay. It is filed as functional. An outline of the steps: as §2
Series [9] concerns Mus musculus. Nature of the series: Antinociceptive activity in sc dosed mouse by p-phenylquinone writhing assay. Format: functional. An outline of the steps: as §2
In general terms: In writhing tests, fewer writhes than in controls are read as antinociception.

Delta-type opioid receptor, sequence (P41143 whole entry): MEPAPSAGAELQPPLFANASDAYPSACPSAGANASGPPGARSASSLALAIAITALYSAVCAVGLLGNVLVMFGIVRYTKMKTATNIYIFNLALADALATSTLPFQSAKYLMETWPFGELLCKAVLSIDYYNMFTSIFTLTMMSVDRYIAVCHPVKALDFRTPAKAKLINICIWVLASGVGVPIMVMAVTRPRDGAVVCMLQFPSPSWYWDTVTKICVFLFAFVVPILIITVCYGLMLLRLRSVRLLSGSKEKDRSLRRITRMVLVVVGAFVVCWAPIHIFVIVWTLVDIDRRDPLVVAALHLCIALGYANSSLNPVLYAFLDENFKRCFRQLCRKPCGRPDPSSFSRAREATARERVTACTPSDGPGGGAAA
Mu-type opioid receptor, sequence (P35372 whole entry): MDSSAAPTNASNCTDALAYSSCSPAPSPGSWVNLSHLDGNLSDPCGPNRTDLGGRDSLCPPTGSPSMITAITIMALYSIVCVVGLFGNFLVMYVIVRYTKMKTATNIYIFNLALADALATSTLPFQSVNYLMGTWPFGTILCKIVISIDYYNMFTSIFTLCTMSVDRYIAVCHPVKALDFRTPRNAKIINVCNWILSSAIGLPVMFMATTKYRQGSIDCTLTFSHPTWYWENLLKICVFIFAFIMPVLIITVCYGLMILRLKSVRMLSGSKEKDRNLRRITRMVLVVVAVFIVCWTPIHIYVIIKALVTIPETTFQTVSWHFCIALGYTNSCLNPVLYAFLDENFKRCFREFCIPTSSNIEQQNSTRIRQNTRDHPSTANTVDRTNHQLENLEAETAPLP
ATP-dependent translocase ABCB1, sequence (P08183 whole entry): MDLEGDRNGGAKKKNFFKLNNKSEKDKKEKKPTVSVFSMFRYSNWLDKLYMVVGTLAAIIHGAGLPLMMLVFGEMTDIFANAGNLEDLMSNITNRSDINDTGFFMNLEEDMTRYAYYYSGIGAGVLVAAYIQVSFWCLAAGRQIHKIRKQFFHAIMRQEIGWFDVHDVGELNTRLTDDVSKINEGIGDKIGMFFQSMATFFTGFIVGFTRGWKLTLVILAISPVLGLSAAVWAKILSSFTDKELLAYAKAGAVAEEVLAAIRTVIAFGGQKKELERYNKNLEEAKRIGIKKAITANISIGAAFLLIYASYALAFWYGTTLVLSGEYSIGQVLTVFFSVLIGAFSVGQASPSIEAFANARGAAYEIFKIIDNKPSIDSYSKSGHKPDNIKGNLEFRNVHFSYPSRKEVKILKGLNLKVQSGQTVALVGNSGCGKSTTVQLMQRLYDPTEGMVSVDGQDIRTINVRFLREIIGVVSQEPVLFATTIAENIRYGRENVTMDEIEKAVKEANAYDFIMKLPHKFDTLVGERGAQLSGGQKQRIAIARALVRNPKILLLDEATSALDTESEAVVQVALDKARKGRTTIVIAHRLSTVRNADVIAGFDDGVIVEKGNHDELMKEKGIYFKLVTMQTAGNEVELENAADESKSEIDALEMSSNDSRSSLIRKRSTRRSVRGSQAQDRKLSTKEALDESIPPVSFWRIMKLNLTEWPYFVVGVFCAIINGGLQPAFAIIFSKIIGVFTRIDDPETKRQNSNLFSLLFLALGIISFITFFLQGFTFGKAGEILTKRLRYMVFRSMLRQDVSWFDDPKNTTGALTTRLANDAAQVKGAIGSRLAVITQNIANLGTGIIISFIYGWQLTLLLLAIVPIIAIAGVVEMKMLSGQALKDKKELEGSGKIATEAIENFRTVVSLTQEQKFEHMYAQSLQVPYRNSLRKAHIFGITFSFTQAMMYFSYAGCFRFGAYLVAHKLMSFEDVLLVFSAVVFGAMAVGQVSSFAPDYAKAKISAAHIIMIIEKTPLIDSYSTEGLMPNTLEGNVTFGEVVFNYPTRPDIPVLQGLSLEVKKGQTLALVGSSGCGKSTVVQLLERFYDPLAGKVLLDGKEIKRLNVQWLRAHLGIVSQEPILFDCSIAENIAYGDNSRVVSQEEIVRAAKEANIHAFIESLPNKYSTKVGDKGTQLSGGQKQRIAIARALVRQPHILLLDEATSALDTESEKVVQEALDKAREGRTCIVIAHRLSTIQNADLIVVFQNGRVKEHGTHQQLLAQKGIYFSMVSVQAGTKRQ
Kappa-type opioid receptor, sequence (P41145 whole entry): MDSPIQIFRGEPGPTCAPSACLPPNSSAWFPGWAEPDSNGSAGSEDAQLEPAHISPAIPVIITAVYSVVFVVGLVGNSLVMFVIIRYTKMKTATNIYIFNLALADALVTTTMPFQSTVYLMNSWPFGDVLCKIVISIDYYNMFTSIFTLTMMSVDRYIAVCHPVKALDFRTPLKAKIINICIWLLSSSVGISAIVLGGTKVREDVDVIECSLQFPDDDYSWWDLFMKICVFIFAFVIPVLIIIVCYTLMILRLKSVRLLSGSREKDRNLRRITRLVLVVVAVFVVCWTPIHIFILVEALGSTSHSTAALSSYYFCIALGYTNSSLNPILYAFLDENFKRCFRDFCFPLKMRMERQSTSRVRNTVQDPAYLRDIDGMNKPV

The term Ki denotes a dissociation constant, usually derived from enzyme kinetics or from competition with a known ligand. With `COc1ccc2c3c1O[C@H]1[C@@H](OC)C=C[C@H]4[C@@H](C2)N(C)CC[C@@]341`, the Ratio Ki stood at 2 in series [1] and 3 in series [5]. Further, the inhibitory constant (Ki) in series [2] is 1.91 µM; in [3], 5.43 µM; in [4] it was 4.41 µM.
In the case of `CN1CC[C@]23c4c5cccc4O[C@H]2[C@@H](O)CC[C@H]3[C@H]1C5`, the Ratio Ki was determined as 43 in series [1] and 40 in series [5]. The Ki in series [2] was determined as 0.122 µM; in [3] it was 4.91 µM; in [4], 5.25 µM. Also, the outcome in [6] was Active.
For the compound `CN1CC[C@]23c4c5cccc4O[C@H]2CCC[C@H]3[C@H]1C5`, the Ratio Ki was determined as 11 in series [1] and 26 in series [5]. Moreover, the Ki in series [2] is 0.0229 µM; in [3], 0.589 µM; in series [4] it was 0.241 µM.
For the compound `COc1ccc2c3c1O[C@H]1CC=C[C@H]4[C@@H](C2)N(C)CC[C@]314`, the Ratio Ki was found to be 15 in [1] and 10 in series [5]. The values for the Ki in series [2], in series [3] and in series [4] were 0.305 µM, 3.09 µM and 4.52 µM, respectively. Also, in series [6], the outcome was Active.
By ED50 is commonly meant the dose that gives a 50% effect, or the effect in half of the subjects. Read a high ED50 as a need for a large dose. For `CN1CC[C@]23c4c5ccc(O)c4O[C@H]2CC=C[C@H]3[C@H]1C5`, the Ratio Ki in series [1] was determined as 4; in [5], 16. In addition, the inhibition constant Ki amounted to 0.0021 µM in [2], 0.0455 µM in series [3] and 0.0118 µM in [4]. For the same compound, the ED50 turned out to be 0.33 mg/kg in [7], 0.2 mg/kg in series [8] and 0.03 mg/kg in series [9]. The result in [6] was Active.
Take `CO[C@H]1C=C[C@H]2[C@H]3Cc4ccc(O)c5c4[C@@]2(CCN3C)[C@H]1O5` [HETEROCODEINE]: the Ki in series [3] stood at 0.0228 µM; in series [4], 0.0658 µM.
Take `CO[C@H]1CC[C@H]2[C@H]3Cc4cccc5c4[C@@]2(CCN3C)[C@H]1O5`: the Ratio Ki is 17 in series [1] and 22 in [5]. Further, the inhibition constant (Ki) in series [2] was 0.524 µM; in [3], 11.6 µM; in [4] it was 8.83 µM.
